pIC50, pKi: −log10 of the molar value. The source made the active and inactive calls. The calls are words filed in the database; no cut-off is given here. Positions of bridges follow the written chain, without caps; N, C: chain ends. Non-standard residues stand in square brackets, D forms with d. Residues, ends and D or L forms follow the SMILES beside them. ξ: configuration not given here. *: point of attachment. S5 = C=CCCC[C@](C)(N)C(=O)O; Acryloyl = C=CC(=O)*; Propionyl = CCC(=O)*; ξDap = NCC(N)C(=O)O
Key:
[1] = target: T1, Bcl-2-related protein A1 (Homo sapiens) (UniProt Q16548); assay: Covalent binding affinity to human Bcl2A1 assessed as Kinact/Ki ratio by FBid based FP assay
T1 sequence (whole entry): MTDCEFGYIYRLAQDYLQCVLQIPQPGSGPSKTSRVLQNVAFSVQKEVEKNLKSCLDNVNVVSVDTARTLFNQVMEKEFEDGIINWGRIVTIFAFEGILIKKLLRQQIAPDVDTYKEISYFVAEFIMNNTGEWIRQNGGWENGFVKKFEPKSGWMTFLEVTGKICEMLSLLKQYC

[2] = target: T1, Bcl-2-related protein A1 (Homo sapiens); assay: Covalent binding affinity to human Bcl2A1 incubated for 2 hrs by in presence of trypsin by MS/MS analysis
In short: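 A1 at 1 μM incubated with peptide at 10 μM, 2 h, in pH 7.2 buffer. Intact conjugate mass checked by MS. The conjugate gel band was trypsin-digested and the Cys55-bearing A1 fragment with bound peptide identified by mass spectrometry.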

[3] = target: T2, Bcl-2-related protein A1 (Homo sapiens, UniProt Q16548); assay: (§1) Binding affinity to human Bcl2A1 incubated for 2 hrs by FBid based competitive FP assay
T2 sequence (Q16548 whole entry): T1 sequence (whole entry)

[4] = target: T1, Bcl-2-related protein A1 (Homo sapiens); assay: Covalent binding affinity to human Bcl2A1 incubated for 2 hrs by SDS-PAGE electrophoresis
[5] = target: T3, Induced myeloid leukemia cell differentiation protein Mcl-1 (Homo sapiens, UniProt Q07820); assay: Binding affinity to human Mcl1 incubated for 2 hrs by FBid based competitive FP assay
T3 sequence (Q07820 whole entry): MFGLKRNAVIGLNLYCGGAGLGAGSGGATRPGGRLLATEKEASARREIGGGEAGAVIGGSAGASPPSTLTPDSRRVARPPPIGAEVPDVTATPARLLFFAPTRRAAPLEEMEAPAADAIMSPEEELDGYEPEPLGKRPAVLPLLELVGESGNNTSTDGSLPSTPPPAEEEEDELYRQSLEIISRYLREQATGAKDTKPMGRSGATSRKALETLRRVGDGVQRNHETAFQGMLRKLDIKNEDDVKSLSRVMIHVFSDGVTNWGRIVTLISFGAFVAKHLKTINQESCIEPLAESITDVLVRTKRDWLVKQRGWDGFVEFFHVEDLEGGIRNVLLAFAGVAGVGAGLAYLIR

[6] = target: Bcl-2-like protein 1 (Homo sapiens) (UniProt Q07817); assay: Binding affinity to human Bcl-xL incubated for 2 hrs by FBid based competitive FP assay
Bcl-2-like protein 1 (Homo sapiens), sequence (Q07817 whole entry): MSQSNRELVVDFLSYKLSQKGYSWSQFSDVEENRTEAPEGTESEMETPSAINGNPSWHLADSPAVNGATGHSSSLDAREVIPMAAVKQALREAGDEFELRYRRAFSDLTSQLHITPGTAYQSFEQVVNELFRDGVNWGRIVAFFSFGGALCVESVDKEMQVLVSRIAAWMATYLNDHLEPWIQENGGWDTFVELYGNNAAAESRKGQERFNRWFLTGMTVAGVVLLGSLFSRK

[7] = target: T2, Bcl-2-related protein A1; assay: Covalent binding affinity to human Bcl2A1 by FBid based FP assay
[8] = target: Apoptosis regulator Bcl-2 (Homo sapiens) (UniProt P10415); assay: Binding affinity to human Bcl2 incubated for 2 hrs by FBid based competitive FP assay
Apoptosis regulator Bcl-2 (Homo sapiens), sequence (P10415 whole entry): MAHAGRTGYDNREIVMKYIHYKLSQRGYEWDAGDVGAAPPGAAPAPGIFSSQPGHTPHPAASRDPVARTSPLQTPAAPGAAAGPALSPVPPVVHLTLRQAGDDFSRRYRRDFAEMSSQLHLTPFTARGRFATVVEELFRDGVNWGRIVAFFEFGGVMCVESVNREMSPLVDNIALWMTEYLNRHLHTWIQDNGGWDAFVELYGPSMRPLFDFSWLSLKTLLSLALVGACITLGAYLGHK

[9] = target: T1, Bcl-2-related protein A1 (Homo sapiens); assay: Covalent binding affinity to Bcl2A1 in human U937 cells at 0.1 to 50 uM incubated for 24 hrs by Western blot analysis; details: U-937, dose 0.1-50 µM
[10] = target: T1, Bcl-2-related protein A1 (Homo sapiens); assay: Covalent binding affinity to human Bcl2A1 assessed as inactivation constant by FBid based FP assay
[11] = target: T4, Bcl-2-like protein 2 (Homo sapiens) (UniProt Q92843); assay: Binding affinity to human Bcl-w incubated for 2 hrs by FBid based competitive FP assay
T4 sequence (whole entry): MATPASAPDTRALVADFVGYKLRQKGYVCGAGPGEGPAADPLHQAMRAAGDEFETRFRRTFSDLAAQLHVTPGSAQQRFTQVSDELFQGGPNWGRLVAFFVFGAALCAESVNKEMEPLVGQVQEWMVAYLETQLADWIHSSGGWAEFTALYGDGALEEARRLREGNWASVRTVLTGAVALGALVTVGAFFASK

[12] = tested on: SK-MEL-28; assay: Cytotoxicity in human SK-MEL-28 cells assessed as reduction in cell viability incubated for 48 hrs by MTT assay; format: functional, cell-based; details: for pIC50: SK-MEL-28, 48 h
In short: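 SK-MEL-28 cells grown in DMEM with 10% FBS and penicillin/streptomycin. Peptide applied over a concentration series for 48 h. Viability read by MTT, and IC50 taken from the dose–response.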

[13] = target: T3, Induced myeloid leukemia cell differentiation protein Mcl-1; assay: Binding affinity to human Mcl1 by FBid based FP assay
[14] = target: T1, Bcl-2-related protein A1 (Homo sapiens); assay: as §1
[15] = tested on: SK-MEL-28; assay: Toxicity in human SK-MEL-28 cells at 50 uM incubated for 30 mins by LDH release assay; format: cell-based; details: sk-mel-28, 0.5 h
[16] = tested on: SK-MEL-28; assay: Synergistic cytotoxicity in human SK-MEL-28 cells assessed as reduction in cell viability at 1.25 to 30 uM incubated for 48 hrs in presence of etoposide by MTT assay; format: functional, cell-based; details: dose 1.25-30 µM
[17] = target: Bcl-2-like protein 11/Bcl-2-related protein A1 (Homo sapiens) (UniProt O43521+Q16548); assay: Inhibition of Bcl2A1-Bim interaction in human SK-MEL-28 cells at 30 uM incubated for 24 hrs by immunoprecipitation assay; format: cell-based
Bcl-2-like protein 11/Bcl-2-related protein A1 (Homo sapiens), sequence (O43521 whole entry, looked up, one chain of several): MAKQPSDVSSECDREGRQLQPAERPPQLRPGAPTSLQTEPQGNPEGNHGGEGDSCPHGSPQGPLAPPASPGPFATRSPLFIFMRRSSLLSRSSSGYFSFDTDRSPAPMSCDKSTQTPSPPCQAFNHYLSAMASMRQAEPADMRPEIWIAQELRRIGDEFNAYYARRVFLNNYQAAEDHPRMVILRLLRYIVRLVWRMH

[18] = target: Induced myeloid leukemia cell differentiation protein Mcl-1/Bcl-2-like protein 11 (Homo sapiens) (UniProt Q07820+O43521); assay: Inhibition of Mcl1-Bim interaction in human SK-MEL-28 cells at 30 uM incubated for 24 hrs by immunoprecipitation assay; format: cell-based
Induced myeloid leukemia cell differentiation protein Mcl-1/Bcl-2-like protein 11 (Homo sapiens), sequence (O43521 whole entry, looked up): as the sequence (O43521 whole entry, looked up, one chain of several) above
Induced myeloid leukemia cell differentiation protein Mcl-1/Bcl-2-like protein 11 (Homo sapiens), sequence (Q07820 whole entry, looked up): as the sequence (Q07820 whole entry) above

| Structure (SMILES) | Ratio [1] [mM⁻¹ s⁻¹] | pIC50 [3] | pIC50 [5] | Activity [6] | pKi [7] | Activity [8] | Activity [9] | Kinact [10] [s⁻¹] | Activity [11] | also measured |
| --- | --- | --- | --- | --- | --- | --- | --- | --- | --- | --- |
| CC[C@H](C)[C@H](NC(C)=O)C(=O)N[C@@H](Cc1c[nH]c2ccccc12)C(=O)N[C@H](C(=O)N[C@@H](C)C(=O)N[C@@H](CCC(N)=O)C(=O)N[C@@H](CCC(=O)O)C(=O)N[C@@H](CC(C)C)C(=O)N[C@@H](CCCNC(=N)N)C(=O)N[C@@]1(C)CCC/C=C/CCC[C@@](C)(C(=O)N[C@@H](Cc2ccccc2)C(=O)N[C@@H](CC(N)=O)C(=O)N[C@@H](C)C(=O)N[C@@H](Cc2ccc(O)cc2)C(=O)N[C@@H](Cc2ccc(O)cc2)C(=O)N[C@@H](C)C(=O)N[C@@H](CCCNC(=N)N)C(=O)N[C@@H](CCCNC(=N)N)C(N)=O)NC(=O)[C@H](CC(=O)O)NC(=O)CNC(=O)[C@H]([C@@H](C)CC)NC1=O)[C@@H](C)CC |  |  |  |  |  |  |  |  |  | pIC50 [12]: 4.80 |
| C=CC(=O)NCC1NC(=O)[C@@H](NC(C)=O)CCCCNC(=O)C[C@@H](C(=O)N[C@@H](CCC(=O)O)C(=O)N[C@@H](CC(C)C)C(=O)N[C@@H](CCCNC(=N)N)C(=O)N[C@H]2CCCCNC(=O)C[C@@H](C(=O)N[C@@H](Cc3ccccc3)C(N)=O)NC(=O)[C@H](CC(=O)O)NC(=O)CNC(=O)[C@H]([C@@H](C)CC)NC2=O)NC(=O)[C@H](C)NC(=O)[C@H]([C@@H](C)CC)NC1=O (stereo partly drawn) (Ac-K[ξDap](Acryloyl)IADELRKIGDDF-NH2; lactam 1-5, 9-13) | 118 | 8.19 | 7.32 | inactive | 7.52 | inactive | Active | 0.00349 | inactive |  |
| CCC(=O)NCC1NC(=O)[C@@](C)(NC(C)=O)CCC/C=C/CCC[C@@](C)(C(=O)N[C@@H](CC(C)C)C(=O)N[C@@H](CC(C)C)C(=O)N[C@@H](CCCNC(=N)N)C(=O)N[C@H]2CCCCNC(=O)C[C@@H](C(=O)N[C@@H](Cc3ccccc3)C(N)=O)NC(=O)[C@H](CC(=O)O)NC(=O)CNC(=O)[C@H]([C@@H](C)CC)NC2=O)NC(=O)[C@H](C)NC(=O)[C@H]([C@@H](C)CC)NC1=O (stereo partly drawn) (Ac-[S5][ξDap](Propionyl)IA[S5]LLRKIGDDF-NH2; staple (E) 1-5; lactam 9-13) |  |  |  | inactive |  |  |  |  | inactive | Activity [14]: Active; Activity [5]: Active; Activity [15]: Non-Toxic; Activity [16]: Active; inhibition [17]: Active; Activity [12]: Dose-dependent effect; pIC50 [12]: 5.06; inhibition [18]: Active |
| C=CC(=O)NCC1NC(=O)[C@@](C)(NC(C)=O)CCC/C=C/CCC[C@@](C)(C(=O)N[C@@H](CC(C)C)C(=O)N[C@@H](CC(C)C)C(=O)N[C@@H](CCCNC(=N)N)C(=O)N[C@H]2CCCCNC(=O)C[C@@H](C(=O)N[C@@H](Cc3ccccc3)C(N)=O)NC(=O)[C@H](CC(=O)O)NC(=O)CNC(=O)[C@H]([C@@H](C)CC)NC2=O)NC(=O)[C@H](C)NC(=O)[C@H]([C@@H](C)CC)NC1=O (stereo partly drawn) (Ac-[S5][ξDap](Acryloyl)IA[S5]LLRKIGDDF-NH2; staple (E) 1-5; lactam 9-13) |  |  |  |  |  |  |  |  |  | Activity [10]: Active |

More lines, main results first:

| Ratio [1] [mM⁻¹ s⁻¹] | pIC50 [3] | pIC50 [5] | Activity [6] | pKi [7] | Activity [8] | Activity [9] | Kinact [10] [s⁻¹] | Activity [11] | Structure (SMILES) | also measured |
| --- | --- | --- | --- | --- | --- | --- | --- | --- | --- | --- |
| 399 | 8.18 | 7.53 | inactive | 8.00 | inactive | Active | 0.00367 | inactive | C=CC(=O)NCC1NC(=O)[C@@](C)(NC(C)=O)CCC/C=C/CCC[C@@](C)(C(=O)N[C@@H](CCC(=O)O)C(=O)N[C@@H](CC(C)C)C(=O)N[C@@H](CCCNC(=N)N)C(=O)N[C@H]2CCCCNC(=O)C[C@@H](C(=O)N[C@@H](Cc3ccccc3)C(N)=O)NC(=O)[C@H](CC(=O)O)NC(=O)CNC(=O)[C@H]([C@@H](C)CC)NC2=O)NC(=O)[C@H](C)NC(=O)[C@H]([C@@H](C)CC)NC1=O (stereo partly drawn) (Ac-[S5][ξDap](Acryloyl)IA[S5]ELRKIGDDF-NH2; staple (E) 1-5; lactam 9-13) | Activity [2]: Active; Activity [4]: Active |
| 30 | 7.87 | 7.46 |  | 7.09 |  | Active | 0.00239 |  | C=CC(=O)NCC(NC(=O)[C@@H](NC(C)=O)[C@@H](C)CC)C(=O)N[C@H](C(=O)N[C@@H](C)C(=O)N[C@@H](CCC(N)=O)C(=O)N[C@@H](CCC(=O)O)C(=O)N[C@@H](CC(C)C)C(=O)N[C@@H](CCCNC(=N)N)C(=O)N[C@@]1(C)CCC/C=C/CCC[C@@](C)(C(=O)N[C@@H](Cc2ccccc2)C(=O)N[C@@H](CC(N)=O)C(=O)N[C@@H](C)C(=O)N[C@@H](Cc2ccc(O)cc2)C(=O)N[C@@H](Cc2ccc(O)cc2)C(=O)N[C@@H](C)C(=O)N[C@@H](CCCNC(=N)N)C(=O)N[C@@H](CCCNC(=N)N)C(N)=O)NC(=O)[C@H](CC(=O)O)NC(=O)CNC(=O)[C@H]([C@@H](C)CC)NC1=O)[C@@H](C)CC (stereo partly drawn) |  |
| 9 | 7.26 | 6.79 | inactive | 6.76 | inactive | Active | 0.00159 | inactive | C=CC(=O)NCC(NC(=O)[C@@H](NC(C)=O)[C@@H](C)CC)C(=O)N[C@H](C(=O)N[C@@H](C)C(=O)N[C@@H](CCC(N)=O)C(=O)N[C@@H](CCC(=O)O)C(=O)N[C@@H](CC(C)C)C(=O)N[C@@H](CCCNC(=N)N)C(=O)N[C@@]1(C)CCC/C=C/CCC[C@@](C)(C(=O)N[C@@H](Cc2ccccc2)C(N)=O)NC(=O)[C@H](CC(=O)O)NC(=O)CNC(=O)[C@H]([C@@H](C)CC)NC1=O)[C@@H](C)CC (stereo partly drawn) (Ac-I[ξDap](Acryloyl)IAQELR[S5]IGD[S5]F-NH2; staple (E) 9-13) |  |
|  |  |  |  |  |  | inactive |  |  | CCC(=O)NCC1NC(=O)[C@@](C)(NC(C)=O)CCC/C=C/CCC[C@@](C)(C(=O)N[C@@H](CCC(=O)O)C(=O)N[C@@H](CC(C)C)C(=O)N[C@@H](CCCNC(=N)N)C(=O)N[C@H]2CCCCNC(=O)C[C@@H](C(=O)N[C@@H](Cc3ccccc3)C(N)=O)NC(=O)[C@H](CC(=O)O)NC(=O)CNC(=O)[C@H]([C@@H](C)CC)NC2=O)NC(=O)[C@H](C)NC(=O)[C@H]([C@@H](C)CC)NC1=O (stereo partly drawn) (Ac-[S5][ξDap](Propionyl)IA[S5]ELRKIGDDF-NH2; staple (E) 1-5; lactam 9-13) | Activity [4]: inactive; Activity [13]: Active |
| 16.2 | 7.87 | 7.29 | inactive | 6.88 | inactive | Active | 0.00224 | inactive | C=CC(=O)NCC1NC(=O)[C@@](C)(NC(C)=O)CCC/C=C/CCC[C@@](C)(C(=O)N[C@@H](CCC(=O)O)C(=O)N[C@@H](CC(C)C)C(=O)N[C@@H](CCCNC(=N)N)C(=O)N[C@@]2(C)CCC/C=C/CCC[C@@](C)(C(=O)N[C@@H](Cc3ccccc3)C(N)=O)NC(=O)[C@H](CC(=O)O)NC(=O)CNC(=O)[C@H]([C@@H](C)CC)NC2=O)NC(=O)[C@H](C)NC(=O)[C@H]([C@@H](C)CC)NC1=O (stereo partly drawn) (Ac-[S5][ξDap](Acryloyl)IA[S5]ELR[S5]IGD[S5]F-NH2; staple (E) 1-5, 9-13) |  |
| 54 | 7.69 | 6.97 | inactive | 7.33 | inactive | Active | 0.00231 | inactive | C=CC(=O)NCC1NC(=O)[C@@H](NC(C)=O)CCCCNC(=O)C[C@@H](C(=O)N[C@@H](CCC(=O)O)C(=O)N[C@@H](CC(C)C)C(=O)N[C@@H](CCCNC(=N)N)C(=O)N[C@@]2(C)CCC/C=C/CCC[C@@](C)(C(=O)N[C@@H](Cc3ccccc3)C(N)=O)NC(=O)[C@H](CC(=O)O)NC(=O)CNC(=O)[C@H]([C@@H](C)CC)NC2=O)NC(=O)[C@H](C)NC(=O)[C@H]([C@@H](C)CC)NC1=O (stereo partly drawn) (Ac-K[ξDap](Acryloyl)IADELR[S5]IGD[S5]F-NH2; lactam 1-5; staple (E) 9-13) |  |
